TRPC4 potent: allosterically enhances the mouse TRPC4 cation channel; HEK293 TRPC4beta/mu-opioid, DAMGO EC20, Fluo-4 Ca2+ flux; hits give high values; B-score at 10 µM; 310,000 tested, 0.42% active; AID 2227;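 active means B-score of calcium response area above 5 SD of library B-scores, with initial fluorescence ratio within 5 SD of library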;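 further: B-score of integrated fluorescence ratio over time as area under calcium response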
Target sequence (Q9QUQ5 whole entry, looked up): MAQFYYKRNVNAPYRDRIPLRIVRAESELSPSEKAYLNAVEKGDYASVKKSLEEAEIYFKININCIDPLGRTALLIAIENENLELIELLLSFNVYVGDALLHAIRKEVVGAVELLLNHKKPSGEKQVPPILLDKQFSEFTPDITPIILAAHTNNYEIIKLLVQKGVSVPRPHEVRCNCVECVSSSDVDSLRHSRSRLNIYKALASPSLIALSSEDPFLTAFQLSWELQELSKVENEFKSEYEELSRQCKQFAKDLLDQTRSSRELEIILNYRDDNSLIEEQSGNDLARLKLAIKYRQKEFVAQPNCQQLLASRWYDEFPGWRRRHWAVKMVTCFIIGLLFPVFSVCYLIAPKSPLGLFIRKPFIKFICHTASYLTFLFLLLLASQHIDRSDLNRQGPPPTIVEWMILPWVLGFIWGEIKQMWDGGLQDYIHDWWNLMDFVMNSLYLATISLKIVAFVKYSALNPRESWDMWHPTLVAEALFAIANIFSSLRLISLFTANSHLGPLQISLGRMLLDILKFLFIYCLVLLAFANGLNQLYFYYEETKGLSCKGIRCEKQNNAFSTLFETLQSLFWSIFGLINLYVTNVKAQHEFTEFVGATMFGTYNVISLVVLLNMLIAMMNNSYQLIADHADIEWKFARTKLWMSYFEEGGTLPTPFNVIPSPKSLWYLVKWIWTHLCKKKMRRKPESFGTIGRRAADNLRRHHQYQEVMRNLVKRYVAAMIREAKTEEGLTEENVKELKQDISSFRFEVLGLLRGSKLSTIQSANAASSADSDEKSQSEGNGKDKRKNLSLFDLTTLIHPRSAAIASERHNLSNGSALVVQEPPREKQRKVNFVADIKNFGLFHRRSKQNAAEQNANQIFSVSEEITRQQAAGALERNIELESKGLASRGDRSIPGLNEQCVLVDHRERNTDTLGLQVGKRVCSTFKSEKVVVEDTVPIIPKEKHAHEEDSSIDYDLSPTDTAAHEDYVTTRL
TRPC6 inhibitor: mouse TRPC6 channel inhibition | Q61143 | HEK293-TRPC6, membrane potential dye, ACh-evoked depolarization; hits give low values | B-score at 10 µM | 310,000 tested, 1.1% active | AID 2553;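 active means B-score under library mean minus 3 SD, initial fluorescence not abnormally high, positive integrated signal ratio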;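 further: B-score derived from integrated fluorescence ratio over the kinetic read; more negative B-score means stronger inhibition of depolarization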
TRPC4 block: TRPC4 (mouse) channel inhibition. Q9QUQ5. HEK293 TRPC4beta/mu-opioid, DAMGO-evoked Fluo4 calcium flux; hits give low values. B-score at 10 µM. 300,000 tested, 0.39% active;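 active means B-score over 3 SD under the library average, no early fluorescence shift, positive overall ratio signal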
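material = TRPC4beta/mu-opioid receptor HEK293 cell line | probe or stimulus = sequential submaximal and maximal DAMGO stimulation | compound dosing = one concentration per compound | measured by = Fluo4 Ca2+ flux fluorescence | evaluation = integrated fluorescence ratio relative to baseline, converted to per-well B score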
TRPC4 act: activators of mouse TRPC4 channel; Q9QUQ5; HEK293 TRPC4beta/mu-opioid, Fluo4 calcium fluorescence; hits give high values; B-score at 10 µM; 310,000 tested, 0.49% active;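 active means B-score above 5 SD of library B-scores, and initial fluorescence ratio not above library mean plus 5 SD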;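 further: positive B-score marks a calcium rise read as TRPC4 activation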
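Assay system: HEK293 stable line with TRPC4beta plus mu-opioid receptor. Times: dye 45 min RT, read 110 s. Measured by: kinetic Fluo4 calcium fluorescence. Measure: B score of integrated ratio. Controls: assay buffer as low control, maximal DAMGO as high control.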
TRPC6 act: activators of mouse TRPC6 channel | 310,000 tested, 0.13% active | AID 2550 | HEK293-TRPC6 membrane potential dye fluorescence; hits give high values | Q61143 | B-score at 10 µM;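 active means B-score of the integrated fluorescence ratio above library mean plus 3 SD, and starting fluorescence ratio within library mean plus 5 SD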;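 further: higher score means more depolarization so channel activation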
* hit, by the source's call. Compounds with a hit are over-represented: about 2.3% of the library has one in this group of screens.

How did O=C(NCc1ccccn1)c1ccc(CNS(=O)(=O)c2ccc(F)cc2)cc1 do in these assays?
TRPC4 potent: inactive; TRPC6 inhibitor: inactive; TRPC4 block: inactive; TRPC4 act: inactive; TRPC6 act: inactive

Results for Cc1ccnc(NC(=O)COC(=O)C23CC4CC(CC(C4)C2)C3)n1 ?
TRPC4 potent: 35*; TRPC6 inhibitor: inactive; TRPC4 block: inactive; TRPC4 act: inactive; TRPC6 act: inactive

How did O=C(CN1C(=O)C2CC=CCC2C1=O)OCC(=O)c1ccc(Cl)c([N+](=O)[O-])c1 (stereo not drawn) do in these assays?
TRPC4 potent: inactive; TRPC6 inhibitor: inactive; TRPC4 block: inactive; TRPC4 act: inactive; TRPC6 act: inactive

What do the screens show for `O=c1ccc(-c2ccc(S(=O)(=O)NCC3CCN(Cc4cccc(F)c4)CC3)s2)n[nH]1`?
TRPC4 potent: 10*; TRPC6 inhibitor: inactive; TRPC4 block: inactive; TRPC4 act: inactive; TRPC6 act: inactive

How did COc1ccc(C(=O)Nc2ccccc2C(=O)N/N=C/c2ccccn2)cc1OC do in these assays?
TRPC4 potent: inactive; TRPC6 inhibitor: inactive; TRPC4 block: inactive; TRPC4 act: inactive; TRPC6 act: inactive

Results for CCOc1ccc(S(=O)(=O)Nc2cccc(Cl)c2)cc1 ?
TRPC4 potent: inactive; TRPC6 inhibitor: inactive; TRPC4 block: inactive; TRPC4 act: inactive; TRPC6 act: inactive

What do the screens show for `CCC(C)(C)n1nnnc1CN(Cc1cccs1)Cc1cc2cc(OC)ccc2[nH]c1=O`?
TRPC4 potent: 11*; TRPC6 inhibitor: inactive; TRPC4 block: inactive; TRPC4 act: inactive; TRPC6 act: inactive

What do the screens show for `Cn1c(-c2c(N)n(CCCc3ccccc3)c3nc4ccccc4nc23)nc2ccccc21`?
TRPC4 potent: inactive; TRPC6 inhibitor: inactive; TRPC4 block: inactive; TRPC4 act: inactive; TRPC6 act: inactive

Results for OCCN1CCN(Cc2cc(Br)cc(Br)c2O)CC1 ?
TRPC4 potent: inactive; TRPC6 inhibitor: inactive; TRPC4 block: inactive; TRPC4 act: 176*; TRPC6 act: inactive

How did O=C(COC(=O)c1cccc([N+](=O)[O-])c1)NCc1cccs1 do in these assays?
TRPC4 potent: inactive; TRPC6 inhibitor: inactive; TRPC4 act: inactive; TRPC6 act: inactive

Results for O=C(Cc1ccccc1)NC(NC(=O)Cc1ccccc1)c1cccc([N+](=O)[O-])c1 ?
TRPC4 potent: inactive; TRPC6 inhibitor: inactive; TRPC4 block: inactive; TRPC4 act: inactive; TRPC6 act: inactive

How did Cc1ccc(C)c(S(=O)(=O)N2CCN(C(=O)CCc3nc4ccccc4c(=O)[nH]3)CC2)c1 do in these assays?
TRPC4 potent: inactive; TRPC6 inhibitor: inactive; TRPC4 block: inactive; TRPC4 act: 194*; TRPC6 act: inactive

What do the screens show for `CC(C)(C)CC(C)(C)NCC(=O)Nc1c2c(nc3ccccc13)CCC2`?
TRPC4 potent: inactive; TRPC6 inhibitor: inactive; TRPC4 block: inactive; TRPC4 act: inactive; TRPC6 act: inactive

Results for COc1ccc(OC)c(NC(=O)Cn2c(=O)n(CC3CCCO3)c(=O)c3cc(OC)c(OC)cc32)c1 (stereo not drawn) ?
TRPC4 potent: inactive; TRPC6 inhibitor: inactive; TRPC4 block: inactive; TRPC4 act: inactive; TRPC6 act: inactive

Results for COc1cc2c(cc1OC)CN(C1CCCN(Cc3cc(Cl)ccc3O)C1)CC2 (stereo not drawn) ?
TRPC4 potent: inactive; TRPC6 inhibitor: inactive; TRPC4 block: inactive; TRPC4 act: inactive; TRPC6 act: inactive

Results for CCCCCn1c(=O)[nH]c2cc(C(=O)NCCCN(C)Cc3ccccc3)ccc2c1=O ?
TRPC4 potent: 12*; TRPC6 inhibitor: inactive; TRPC4 block: inactive; TRPC4 act: inactive; TRPC6 act: inactive

Results for CC(C)C(=O)N1CCN(c2ccccc2NC(=O)c2ccco2)CC1 ?
TRPC4 potent: inactive; TRPC6 inhibitor: inactive; TRPC4 block: -10*; TRPC4 act: inactive; TRPC6 act: inactive

What do the screens show for `CCCCNC(=O)NS(=O)(=O)c1ccc(NC(=O)CCC(=O)c2cccs2)cc1`?
TRPC4 potent: inactive; TRPC6 inhibitor: inactive; TRPC4 block: inactive; TRPC4 act: inactive; TRPC6 act: inactive

Results for CCn1cc(CN2CCCC(CO)(Cc3cccc(Cl)c3)C2)cn1 (stereo not drawn) ?
TRPC4 potent: inactive; TRPC6 inhibitor: inactive; TRPC4 block: -6*; TRPC4 act: inactive; TRPC6 act: inactive

How did O=C(O)c1cc(-c2ccc(-c3ccc(F)cc3)o2)nc2ccccc12 do in these assays?
TRPC4 potent: inactive; TRPC6 inhibitor: inactive; TRPC4 block: inactive; TRPC4 act: inactive; TRPC6 act: inactive

Results for CCOc1ccc(Br)cc1/C(C)=N\NC1=NCCN1 ?
TRPC4 potent: inactive; TRPC6 inhibitor: inactive; TRPC4 block: inactive; TRPC4 act: 82*; TRPC6 act: inactive

What do the screens show for `Cc1cccc(Cl)c1OCCCCn1ccnc1`?
TRPC4 potent: inactive; TRPC6 inhibitor: inactive; TRPC4 act: 77*; TRPC6 act: inactive

Results for COc1cc([N+](=O)[O-])ccc1NC(=S)NNC(=O)CCC(=O)Nc1ccccc1Cl ?
TRPC4 potent: inactive; TRPC6 inhibitor: inactive; TRPC4 block: inactive; TRPC4 act: inactive; TRPC6 act: inactive

What do the screens show for `CC(=O)n1cc([C@H]2C=C(C(N)=O)O[C@@H](OCc3ccc(CO)cc3)C2)c2ccccc21`?
TRPC4 potent: inactive; TRPC6 inhibitor: inactive; TRPC4 block: inactive; TRPC4 act: 51*; TRPC6 act: inactive

Results for CCc1ccc(NC(=O)N(CCCN2CCOCC2)Cc2cccs2)cc1 ?
TRPC4 potent: inactive; TRPC6 inhibitor: inactive; TRPC4 block: inactive; TRPC4 act: 51*; TRPC6 act: inactive

How did CC(=O)c1c(C)[nH]c(C(=O)CSc2nc3ccc(C)cc3[nH]2)c1C do in these assays?
TRPC4 potent: inactive; TRPC6 inhibitor: inactive; TRPC4 block: inactive; TRPC4 act: inactive; TRPC6 act: inactive

Results for Cc1ccc(CNC(=O)c2cc3c(=O)n4ccccc4nc3n(Cc3ccco3)c2=N)cc1 ?
TRPC4 potent: inactive; TRPC6 inhibitor: inactive; TRPC4 block: inactive; TRPC4 act: inactive; TRPC6 act: inactive

How did CCc1ccc2[nH]c(=O)c(CN(Cc3nnnn3C3CCCC3)C3CCCCC3)cc2c1 do in these assays?
TRPC4 potent: 10*; TRPC6 inhibitor: inactive; TRPC4 block: inactive; TRPC4 act: inactive; TRPC6 act: inactive

What do the screens show for `Cc1ccccc1C1c2[nH]c3ccccc3c2C[C@H]2C(=O)N(C3CCN(Cc4ccccc4)CC3)CC(=O)N12` (stereo partly drawn)?
TRPC4 potent: inactive; TRPC6 inhibitor: inactive; TRPC4 block: inactive; TRPC4 act: 48*; TRPC6 act: inactive

Results for O=S(=O)(c1ccc(Cl)cc1)N1CCN(C2CCN(Cc3ccccc3)CC2)CC1 ?
TRPC4 potent: inactive; TRPC6 inhibitor: inactive; TRPC4 block: inactive; TRPC4 act: inactive; TRPC6 act: inactive

Source: PubChem BioAssay (Johns Hopkins Ion Channel Center)
